Assay results published in PubChem BioAssay.
Values without a mark were called inactive. Results filed as inconclusive are left out. Calls of active or inactive are those of the source.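 The calls were made as follows, unless noted: active = inhibition over a set limit, the all-compound mean plus 3 SD, in both replicate runs; inconclusive = over that limit in just one replicate run; inactive = at or under that limit in both runs.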

Legend:
[1] = S. cerevisiae growth inhibition in permissive medium (OD615), pilot counter-assay for S. cerevisiae lifespan shortening project, permissive growth control (AID 705;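 active = growth inhibition above 25% in both replicates, a cutoff set 3 SD above the mean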); conditions: OD615, 24 h, at 10 µM, stronger effect = higher value
Outline: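 System: S. cerevisiae with engineered DeaD lifespan system. Medium: SC raffinose/galactose permissive medium. Doses: single compound dose of 10 µM, 0.25% DMSO final. Schedule: 24 h exposure, 30 °C. Measured by: OD615 turbidity read. Read-out: growth inhibition.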

[2] = S. cerevisiae growth inhibition in restrictive medium, OD615, pilot screen, restrictive growth control, yeast lifespan reduction project (AID 706;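 active = growth inhibition above a set limit, 3 SD over mean compound inhibition, in both replicates, cut at about 43% in these data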;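 also: modified DeaD lifespan yeast strain shifted to restrictive glucose medium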); conditions: OD615, 48 h, at 10 µM, stronger effect = higher value
Outline: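 Assay system – genetically modified Saccharomyces cerevisiae, DeaD replicative lifespan assay strain · Medium – CSMM-D glucose medium · Doses – 10 µM compound, 0.25% DMSO · Times – 4 h pre-incubation, 48 h exposure at 30 °C · Signal – optical density at 615 nm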

[3] = doxorubicin toxicity protection in MRP-1 cells – H69AR cells, CellTiter-Glo, duplicate, MRP-1 activator project, pilot screen (AID 807;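 active = viability increase at or above a cutoff of the median across tested compounds plus 3 SD, cut at about 8.5% in these data, passing the limit was not always enough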;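 also: compound pretreatment 18-22 h then 72 h combined with doxorubicin; 0% = doxorubicin alone and 100% = vehicle without doxorubicin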); conditions: H69AR viability with doxorubicin, CellTiter-Glo luminescence; at 10 µM; stronger effect = higher value
[4] = viability of HCT116 without oncogenic beta-catenin – human colon tumor cells, pilot screen (AID 823;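 active = cell viability at or below a set limit in both duplicate runs, the limit being the all-compound median minus 4 SD, cut at about 23% in these data, passing the limit was not always enough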;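 also: 0% = wells killed by 20 µM Hyamine and 100% = untreated DMSO cell wells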); conditions: HCT116 beta-catenin knockout viability, CellTiter-Glo, 60 h; at 10 µM; stronger effect = lower value
[5] = viability of PTEN-null HCT116 cells – cell-based, HCT116 clonal line, CellTiter-Glo, pilot screen (AID 824;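 active = viability at or below 27.92% in each of two runs, the all-compound median minus 4 SD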;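 also: 0% = 20 µM Hyamine control and 100% = vehicle cell control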); conditions: HCT116 PTEN-deleted viability, 60 h, at 10 µM, stronger effect = lower value
[6] = RAM pathway blockade in budding yeast – dse1pr::URA3 reporter, 5-FOA selection, pilot screen (AID 869);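 also: 0% = DMSO wells with no growth and 100% = 10 µM 1-NA-PP1 with full growth; RAM network block rescues cells from 5-FOA so hits raise OD615 growth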; conditions: S. cerevisiae dse1pr::URA3 5-FOA growth, OD615, 2 d; at 10 µM; stronger effect = higher value; strain carries analog-sensitive mutant Cbk1 kinase
[7] = RAM signaling pathway blockade in yeast – S. cerevisiae, Pdr1DBD-CYC8 efflux-inhibited sensitized strain, primary screen (AID 1298;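 active = RAM network inhibition above 8.4% in each of two replicates, 3 SD over the compound average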;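 also: 0% = DMSO untreated cells without growth and 100% = 10 µM 1-NA-PP1 full growth; higher means more yeast growth rescued from 5-FOA killing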); conditions: S. cerevisiae cbk1-as DSE1-URA3 strain, 5-FOA growth OD615, 2 d; at 50 µM; stronger effect = higher value

Compound | growth inhibition [1] [%] | growth inhibition [2] | viability increase [3] [%] | viability [4] [%] | viability [5] [%] | inhibition [6] [%] | RAM network inhibition [7] [%]
Cc1ccc(S(=O)(=O)N2CCCC2C(=O)Nc2nc3ccccc3s2)cc1 (configuration not stated) | -4.55 | -5.41% | -3.97 | 79.7 | 80.7 | 2.12 | 4.05
c1ccc(-c2noc(CSc3nnnn3-c3ccccc3)n2)cc1 | -10.7 | 22.4% | 0.25 | 97.8 | 94 | 0.485 | 3.86
CCOC(=O)c1c(C)n(C)c2cc(Br)c(C(=O)OC)cc12 | 8.75 | -4.36% | -3.53 | 97 | 96.3 | 1.99 | 7.11
CNC(=O)CN1C(=O)CSc2ncccc21 | 10.1 | 2.23% | -0.85 | 101 | 92.2 | 1.78 | -1.94
Cn1nnnc1SCC(=O)c1cccs1 | -23.8 | -13% | -2.93 | 93 | 90.9 | 1.24 | 1.92
Cc1ccc2oc(=O)c3cnn(CC(=O)N4CCc5ccccc5C4)c3c2c1 | -10.4 | -4.8% | -0.98 | 93.5 | 92.1 | 1.77 | 3.4
ON1C(c2ccc(Cl)cc2Cl)N(O)[C@H]2CCCC[C@H]21 (some centres not stated) | -6.31 | -5.43% | -1.27 | 101 | 100 | 1.35 | 4.97
CCOC(=O)N1CCN(Cc2nc3c(c(=O)n(C)c(=O)n3C)n2CCC(C)C)CC1 | -5 | -10.9% | -4.73 | 97.3 | 99.9 | 0.37 | 8.2
CN(C)C(CNC(=O)c1cccs1)c1cccnc1 (configuration not stated) | -14.2 | -20.4% | -0.5 | 105 | 97.4 | 3.75 | 0.26
CCCSc1nnc2c(n1)OC(c1cccn1C)N(C(C)=O)c1ccccc1-2 (configuration not stated) | -1.32 | -5.99% | -2.06 | 97.7 | 104 | 0.505 | 3.57
O=C1CCCc2sc3c(c2N1)CCCCC3 | -3.24 | 2.17% | -0.35 | 98.3 | 91.6 | 1.12 | 3.61
CCOc1ccc(C2CC(c3ccc(F)cc3)Nc3nc(N)nn32)cc1 (configuration not stated) | 4.3 | 6.27% | 2.97 | 105 | 101 | 0.7 | 0.88
CC1=C(C(=O)Nc2ccccc2C)C(c2ccccc2)NC(=O)N1 (configuration not stated) | 0.05 | -7.71% | -1.25 | 97.9 | 97.9 | 1.01 | 2.69
COc1ccc(C2CC(=O)C=C(NCC3CCCO3)C2)cc1 (configuration not stated) | -10.4 | -1.65% | -0.23 | 96.2 | 100 | 1.43 | 1.32
CC1=CC(C)(C)N(C(=O)CSc2nnc(-c3ccccc3)o2)c2ccc(C)cc21 | -10 | 2.73% | -5.46 | 62 | 66.2 | 0.325 | 6.03
CCOC(=O)c1ccc(N2C(=O)CC(C3CCCO3)C2=O)cc1 (configuration not stated) | 4.47 | 1.21% | -2.28 | 101 | 94.3 | 0.84 | 2.15
O=C(Nc1ccc(S(=O)(=O)N2CCOCC2)cc1)c1ccc(Cl)cc1 | -7.83 | -8.68% | -1.99 | 61.1 | 80.2 | 2.31 | 3.83
CCOC(=O)COc1cccc2c(=O)n(CC(=O)N3CCN(C(=O)OCC)CC3)ccc12 | -4.37 | -7.13% | -2.1 | 104 | 96.1 | 1.04 | 4.18

Compound | growth inhibition [1] [%] | growth inhibition [2] | viability increase [3] [%] | viability [4] [%] | viability [5] [%] | inhibition [6] [%] | RAM network inhibition [7] [%]
CC(NC(=O)CSc1ncnc2nc[nH]c12)c1ccccc1 (configuration not stated) | -15.5 | -5.1% | -0.99 | 99.8 | 96 | 0.755 | 0.48
COc1ccc(-c2nc(CS(=O)CC(=O)NCc3ccco3)c(C)o2)cc1OC (configuration not stated) | 1.38 | -5.82% | -4.57 | 83.4 | 84.6 | 0.205 | 4.18
O=C(O)CCCCCN1C(=O)c2ccc(C(=O)O)cc2C1=O | -14.4 | -10.8% | 1.08 | 103 | 105 | 1.88 | 6.72
Cc1ccccc1-n1nc2c(c1NC(=O)COc1ccc(Cl)cc1)CS(=O)C2 (configuration not stated) | -5.57 | -3.5% | 0.22 | 98.3 | 92.6 | 1.46 | 1.42
CN(C)CCCNCCCNC(=O)/C(=N\O)c1ccccn1 | -3.34 | -2.4% | 1.1 | 93.3 | 105 | 1.53 | 2.45
CC1(C)CC(=O)C(C=NCCN2CCN(C(=O)CC3CCCC3)CC2)=C(O)C1 | -24.8 | -8.86% | -1.93 | 96.9 | 95.2 | 1.25 | 7.49
Cn1c(Cn2c(=O)sc3ccccc32)nnc1SCC(=O)NC1CCCCC1 | -17 | -24.8% | -0.4 | 97.6 | 98 | 0.415 | 1.06
Cn1c(NC(=O)c2ccc(Cl)cc2Cl)cc(=O)n(C)c1=O | -4.17 | 0.265% | -2.37 | 98.7 | 90.8 | 0.95 | -0.2
Cc1ccc(-c2nn(C)c(=O)c3ccccc23)cc1CNC(=O)c1ccco1 | -19.5 | -16.5% | -6.36 | 78.3 | 72.9 | 1.3 | 6.65
Cc1cc(N)n2ncc(-c3cccc(Br)c3)c2n1 | 2.1 | -6.45% | -6.91 | 75.4 | 71.8 | 0.315 | 1.65
Cc1cc(Nc2ccc(F)cc2Cl)n2ncnc2n1 | -7.73 | 2.61% | -2.45 | 103 | 95.1 | -0.7 | 1.89
O=C(NCc1cccnc1)c1nnc(Cc2ccc(F)cc2)o1 | 7.17 | 2.65% | 2.16 | 98.4 | 103 | 0.03 | 3.62
Cc1cc(NC(=O)CSc2ccc3nnc(-c4ccccn4)n3n2)no1 | -3.09 | 10.1% | -1.04 | 102 | 90.4 | 0.535 | 1.71
O=C(NCCN1C(=O)C2C3C=CC(C3)C2C1=O)Nc1ccccc1O (configuration not stated) | -6.45 | -1.21% | -1.45 | 106 | 106 | 1.5 | 4.02
COc1ccc(S(=O)(=O)Cc2ccc(C(=O)N3CCCC3)o2)cc1 | 5.75 | -2.15% | -1.61 | 96.7 | 91 | 1.11 | 4.21
COC(=O)c1ccccc1NC(=O)C1CCCN(c2nnc(-n3cccc3)s2)C1 (configuration not stated) | -1.67 | 4.77% | -2.28 | 86.2 | 82.2 | 1.65 | 8.61
c1ccc(-c2csc3nnc(SCc4ccc5c(c4)OCO5)n23)cc1 | 22.1 | 64.5% (active) | -2.01 | 93.2 | 82.7 | 0.87 | 3.09
Cn1c(=O)oc2cc(S(=O)(=O)NCc3ccco3)ccc21 | 2.12 | 5.31% | -4.38 | 101 | 93.8 | 1.41 | 3.2
